Experimental data taken from ChEMBL document CHEMBL1125387, “Synthesis and biological action of the aminotetrahydroisoquinocarbazoles and related compounds: a new class of compounds with antiarrhythmic activity” (1992).

These compounds were tested on Mus musculus (assay: Antiarrhythmic activity in chloroform induced ventricular arrhythmia in mice, 15 min before exposure to chloroform intraperitoneal administration). Conditions: not given.
Format: functional, Heart
Method in brief: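 Female ICR mice (20-25 g) dosed ip; 15 min later placed 2 min in 2-L glass chamber saturated with chloroform vapor (150 mL chloroform warmed at 33 °C). Chest opened, ventricular ECG recorded 1 min via silver electrodes. Dose judged effective if ventricular rate <400 bpm just after thoracotomy; 3-10 mice per dose level; ED50 for protection from ventricular tachycardia calculated.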

SMILES | ED50 [mg/kg]
Cl.N[C@@H]1Cc2c3n(c4cccc(O)c24)C(=O)C[C@H]2CCC[C@@H]1[C@@H]32 (stereo in doubt; (+)-10) | 5

Same assay, conditions: Mus musculus, Heart, ip; read-out: ED50

SMILES | ED50 [mg/kg]
N[C@@H]1Cc2c3n(c4ccccc24)C(=O)C[C@H]2CC[C@@H]1[C@@H]32.O=C(O)/C=C/C(=O)O | 40
N[C@@H]1Cc2c3n(c4ccccc24)C(=O)C[C@H]2CCC[C@@H]1[C@@H]32.O=C(O)/C=C/C(=O)O | 32
CC[C@]12CCC[C@@H]3[C@H]1c1c(c4c(O)cccc4n1C(=O)C2)C[C@H]3C(=O)NN | > 40
N[C@@H]1Cc2c3n(c4ccccc24)C(=O)C[C@H]2CCCC[C@@H]1[C@@H]32.O=C(O)/C=C/C(=O)O | 80
N[C@@H]1Cc2c3n(c4ccccc24)C(=O)CC[C@H]3C1.O=C(O)/C=C/C(=O)O | > 40
CC[C@]12CCC[C@@H]3[C@H]1c1c(c4cc(O)ccc4n1C(=O)C2)C[C@H]3C(=O)NCCN1CCCC1 | > 40
CCCC[C@@]12CCC[C@H]3[C@H](N)Cc4c(n(c5ccc(O)cc45)C(=O)C1)[C@H]32 | 12
CC(C)[C@@]12CCC[C@H]3[C@H](N)Cc4c(n(c5ccc(O)cc45)C(=O)C1)[C@H]32 | 8.4
C[C@@]12CCC[C@H]3[C@H](N)Cc4c(n(c5ccc(O)cc45)C(=O)C1)[C@H]32 | > 40
CC[C@]12CCC[C@@H]3[C@H]1c1c(c4cc(O)ccc4n1C(=O)C2)C[C@H]3C(=O)OCCN1CCN(C)CC1 | 34
N[C@@H]1Cc2c3n(c4ccc(O)cc24)C(=O)C[C@@]2(CCc4ccccc4)CCC[C@@H]1[C@@H]32 | > 40
N[C@@H]1Cc2c3n(c4ccc(O)cc24)C(=O)C[C@H]2CCC[C@@H]1[C@@H]32 | > 40
N[C@@H]1Cc2c3n(c4ccc(O)cc24)C(=O)C[C@@]2(Cc4ccccc4)CCC[C@@H]1[C@@H]32 | > 40
N[C@@H]1Cc2c3n(c4cccc(O)c24)C(=O)C[C@@]2(CCc4ccccc4)CCC[C@@H]1[C@@H]32 | > 40
CC[C@@]12CCC[C@H]3CCc4c(n(c5ccccc45)C(=O)C1)[C@H]32 | > 40
Cl.NCCc1cn(C(=O)CC2CCCCC2)c2ccccc12 | 48
CC[C@@]12CCC[C@H]3[C@H](N)Cc4c(n(c5cc(O)c(O)cc45)C(=O)C1)[C@H]32.Cl | 7
C[C@@]12CCC[C@H]3[C@H](N)Cc4c(n(c5cc(O)c(O)cc45)C(=O)C1)[C@H]32.Cl | 34
CC[C@@]12CCC[C@H]3[C@H](N)Cc4c(n(c5cc(OC)c(OC)cc45)C(=O)C1)[C@H]32.Cl | 34
CC[C@@]12CCC[C@H]3[C@H](N)Cc4c(n(c5cccc(O)c45)C(=O)C1)[C@H]32.Cl | 6
CCC[C@@]12CCC[C@H]3[C@H](N)Cc4c(n(c5cc(O)c(O)cc45)C(=O)C1)[C@H]32.Cl | 20
Cl.N[C@@H]1Cc2c3n(c4cc(O)c(O)cc24)C(=O)C[C@H]2CCC[C@@H]1[C@@H]32 | > 40
C[C@@]12CCC[C@H]3[C@H](N)Cc4c(n(c5cccc(O)c45)C(=O)C1)[C@H]32.Cl | 8
CCC[C@@]12CCC[C@H]3[C@H](N)Cc4c(n(c5cccc(O)c45)C(=O)C1)[C@H]32.Cl | 20
Cl.N[C@@H]1Cc2c3n(c4cccc(O)c24)C(=O)C[C@H]2CCC[C@@H]1[C@@H]32 (stereo in doubt; 10) | 10
CC(C)N(CCC(C(N)=O)(c1ccccc1)c1ccccn1)C(C)C (configuration not stated) [DISOPYRAMIDE] | 11.8
